# Reference: ChEMBL document CHEMBL1629645 (Antimicrob Agents Chemother, 2009)
# Calls of active or inactive are those of the source. The rule behind the calls is not given here.
# Columns and labels:
# [1] = Half life in cage fluid of Albino guiena pig at 50 mg/kg, ip; details: guinea pig
# Staphylococcus aureus [2] = test: Antibacterial activity against methicillin-resistant Staphylococcus aureus ATCC 43300 infected in Albino guiena pig assessed as no. of culture-negative cage fluid samples at 25 mg/kg measured on day 10 postinfection; format: functional
# Method in brief: (§1)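 Same guinea pig cage infection and intraperitoneal 4-day, twice-daily regimen. Cage fluid cultured on day 4 and day 10. Result is the number of cage fluid samples without detectable MRSA growth over the total cages per group.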
# Staphylococcus aureus [3] = test: Antibacterial activity against methicillin-resistant Staphylococcus aureus ATCC 43300 infected in Albino guiena pig assessed as decrease in planktonic bacterial counts in cage fluid at 75 mg/kg measured on day 4 postinfection; format: functional
# Method in brief: (§2)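 Guinea pig subcutaneous cage model infected with 2 × 10^4 CFU MRSA. Intraperitoneal dosing every 12 h for 4 days, starting day 1. Cage-fluid CFU counted on day 1, day 4 (before last dose) and day 10. Δlog10 CFU/ml is day 4 or day 10 minus day 1. Quantification limit 1,000 CFU/ml; negatives set to 3 log10. Median and IQR.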
# [4] = Cmax in cage fluid of Albino guiena pig at 75 mg/kg, ip after 3 hrs; format: ADME, organism-based, Cavia porcellus, Interstitial fluid; set-up: dose 75 mg/kg, route intraperitoneal; details: guinea pig
# Method in brief: (§3)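 Noninfected male albino guinea pigs (550–600 g) carrying subcutaneous Teflon cages, verified sterile, received one intraperitoneal dose. Cage fluid was aspirated at 1–24 h, two cages per animal, three animals per dose, centrifuged and stored at −20°C. Levels were read by agar diffusion bioassay (S. aureus ATCC 29213; standards in 31% guinea pig serum; limit 1.25 µg/ml). Per-animal parameters are given as mean ± SD; Cmin is the 12 h trough.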
# Staphylococcus aureus [5] = test: Antibacterial activity against methicillin-resistant Staphylococcus aureus ATCC 43300 infected in Albino guiena pig assessed as no. of culture-negative cage fluid samples at 50 mg/kg measured on day 10 postinfection; format: functional; method in brief: as §1
# Staphylococcus aureus [6] = test: Antibacterial activity against methicillin-resistant Staphylococcus aureus ATCC 43300 infected in Albino guiena pig assessed as cure rate at 75 mg/kg measured on day 4 postinfection; format: functional, organism-based; set-up: dose 75 mg/kg
# Method in brief: (§4)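 Male albino guinea pigs, 550–600 g, with four subcutaneous perforated Teflon cages each. Cages infected with 2 × 10^4 CFU MRSA. Intraperitoneal treatment from 24 h post-infection, every 12 h for 4 days (8 doses), ≥3 animals per group. Explanted cages incubated in TSB at 37°C for 48 h, then plated. Cure is the share of cages without MRSA growth.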
# Staphylococcus aureus [7] = test: Antibacterial activity against methicillin-resistant Staphylococcus aureus ATCC 43300 by macrodilution method; format: functional
# Method in brief: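 Broth macrodilution MIC in Mueller-Hinton broth per CLSI. Inoculum 1 × 10^5 to 5 × 10^5 CFU/ml. Ten twofold drug dilutions, 18 h at 37°C without shaking. MIC is the lowest concentration with no visible growth. Triplicate.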
# [8] = Half life in cage fluid of Albino guiena pig at 25 mg/kg, ip; details: guinea pig
# [9] = AUC (0 to 24 hrs) in cage fluid of Albino guiena pig at 25 mg/kg, ip; format: ADME, organism-based, Cavia porcellus; set-up: time < 24 hr, dose 25 mg/kg, route intraperitoneal; details: guinea pig
# Staphylococcus aureus [10] = test: Antibacterial activity against methicillin-resistant Staphylococcus aureus ATCC 43300 infected in Albino guiena pig assessed as decrease in planktonic bacterial counts in cage fluid at 25 mg/kg measured on day 4 postinfection; format: functional; method in brief: as §2
# Staphylococcus aureus [11] = test: Antibacterial activity against methicillin-resistant Staphylococcus aureus ATCC 43300 infected in Albino guiena pig assessed as cure rate at 25 mg/kg measured on day 10 postinfection; format: functional, organism-based; set-up: dose 25 mg/kg; method in brief: as §4
# [12] = Tmax in cage fluid of Albino guiena pig at 75 mg/kg, ip; format: ADME, organism-based, Cavia porcellus; set-up: dose 75 mg/kg, route intraperitoneal; details: guinea pig; method in brief: as §3
# Staphylococcus aureus [13] = test: Antibacterial activity against methicillin-resistant Staphylococcus aureus ATCC 43300 infected in Albino guiena pig assessed as no. of culture-negative cage fluid samples at 25 mg/kg measured on day 4 postinfection; format: functional; method in brief: as §1
# Staphylococcus aureus [14] = test: Antibacterial activity against methicillin-resistant Staphylococcus aureus ATCC 43300 infected in Albino guiena pig assessed as inhibition of bacterial growth in cage fluid at 75 mg/kg measured on day 10 postinfection compared to the bacterial growth on day 1; format: functional, organism-based; set-up: dose 75 mg/kg; method in brief: as §2
# Staphylococcus aureus [15] = test: Antibacterial activity against methicillin-resistant Staphylococcus aureus ATCC 43300 infected in Albino guiena pig assessed as no. of culture-negative cage fluid samples at 50 mg/kg measured on day 4 postinfection; format: functional; method in brief: as §1
# [16] = Tmax in cage fluid of Albino guiena pig at 50 mg/kg, ip; format: ADME, organism-based, Cavia porcellus; set-up: dose 50 mg/kg, route intraperitoneal; details: guinea pig; method in brief: as §3
# Staphylococcus aureus [17] = test: Antibacterial activity against methicillin-resistant Staphylococcus aureus ATCC 43300 infected in Albino guiena pig assessed as no. of culture-negative cage fluid samples at 75 mg/kg measured on day 10 postinfection; format: functional; method in brief: as §1
# [18] = Half life in cage fluid of Albino guiena pig at 75 mg/kg, ip; details: guinea pig
# [19] = Cmax in cage fluid of Albino guiena pig at 25 mg/kg, ip after 3 hrs; format: ADME, organism-based, Cavia porcellus, Interstitial fluid; set-up: dose 25 mg/kg, route intraperitoneal; details: guinea pig; method in brief: as §3
# [20] = AUC (0 to 24 hrs) in cage fluid of Albino guiena pig at 75 mg/kg, ip; format: ADME, organism-based, Cavia porcellus; set-up: time < 24 hr, dose 75 mg/kg, route intraperitoneal; details: guinea pig
# Staphylococcus aureus [21] = test: Antibacterial activity against methicillin-resistant Staphylococcus aureus ATCC 43300 during logarithmic growth phase by macrodilution method; format: functional
# [22] = Cmin in cage fluid of Albino guiena pig at 50 mg/kg, ip after 12 hrs; format: ADME, organism-based, Cavia porcellus; set-up: dose 50 mg/kg, route intraperitoneal; details: guinea pig, read-out: Cmin; method in brief: as §3
# [23] = Cmin in cage fluid of Albino guiena pig at 75 mg/kg, ip after 12 hrs; format: ADME, organism-based, Cavia porcellus; set-up: dose 75 mg/kg, route intraperitoneal; details: guinea pig, read-out: Cmin; method in brief: as §3
# Staphylococcus aureus [24] = test: Antibacterial activity against methicillin-resistant Staphylococcus aureus ATCC 43300 infected in Albino guiena pig assessed as decrease in planktonic bacterial counts in cage fluid at 50 mg/kg after measured on day 10 postinfection; format: functional; method in brief: as §2
# Staphylococcus aureus [25] = test: Antibacterial activity against methicillin-resistant Staphylococcus aureus ATCC 43300 during stationary growth phase by macrodilution method; format: functional
# [26] = AUC (0 to 24 hrs) in cage fluid of Albino guiena pig at 50 mg/kg, ip; format: ADME, organism-based, Cavia porcellus; set-up: time < 24 hr, dose 50 mg/kg, route intraperitoneal; details: guinea pig
# Staphylococcus aureus [27] = test: Antibacterial activity against methicillin-resistant Staphylococcus aureus ATCC 43300 infected in Albino guiena pig assessed as decrease in planktonic bacterial counts in cage fluid at 75 mg/kg after measured on day 10 postinfection; format: functional; method in brief: as §2
# [28] = Cmax in cage fluid of Albino guiena pig at 50 mg/kg, ip after 3 hrs; format: ADME, organism-based, Cavia porcellus, Interstitial fluid; set-up: dose 50 mg/kg, route intraperitoneal; details: guinea pig; method in brief: as §3
# Staphylococcus aureus [29] = test: Antibacterial activity against methicillin-resistant Staphylococcus aureus ATCC 43300 infected in Albino guiena pig assessed as no. of culture-negative cage fluid samples at 75 mg/kg measured on day 4 postinfection; format: functional; method in brief: as §1
# Staphylococcus aureus [30] = test: Antibacterial activity against 1 x10'6 to 5 x10^6 CFU/ml methicillin-resistant Staphylococcus aureus ATCC 43300 assessed as effect on bacterial count at MIC after 24 hrs by time kill study; format: functional, organism-based
# Method in brief: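 MRSA inoculum of 1 × 10^6 to 5 × 10^6 CFU/ml in 10 ml Mueller-Hinton broth. Drug at 1× and 4× MIC; drug-free growth control. Incubated at 37°C. Aliquots plated on Mueller-Hinton agar at 0, 6 and 24 h. Quantification limit 200 CFU/ml. Mean log10 CFU/ml reduction ± SD.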
# Staphylococcus aureus [31] = test: Antibacterial activity against methicillin-resistant Staphylococcus aureus ATCC 43300 infected in Albino guiena pig assessed as decrease in planktonic bacterial counts in cage fluid at 50 mg/kg measured on day 4 postinfection; format: functional; method in brief: as §2
# [32] = Tmax in cage fluid of Albino guiena pig at 25 mg/kg, ip; format: ADME, organism-based, Cavia porcellus; set-up: dose 25 mg/kg, route intraperitoneal; details: guinea pig; method in brief: as §3
# [33] = Cmin in cage fluid of Albino guiena pig at 25 mg/kg, ip after 12 hrs; format: ADME, organism-based, Cavia porcellus; set-up: dose 25 mg/kg, route intraperitoneal; details: guinea pig, read-out: Cmin; method in brief: as §3
# Staphylococcus aureus [34] = test: Antibacterial activity against methicillin-resistant Staphylococcus aureus ATCC 43300 infected in Albino guiena pig assessed as cure rate at 50 mg/kg measured on day 4 postinfection; format: functional, organism-based; set-up: dose 50 mg/kg; method in brief: as §4
smiles,measurement,setting,value
CC(=O)NC[C@H]1CN(c2ccc(N3CCOCC3)c(F)c2)C(=O)O1 [LINEZOLID],half-life,[1],3.5 h
same,Activity,Staphylococcus aureus [2],0%
same,log10CFU/ml,Staphylococcus aureus [3],4.6
same,Cmax,[4],18100 ng/mL
same,Activity,Staphylococcus aureus [5],0%
same,Activity,Staphylococcus aureus [6],inactive
same,MIC,Staphylococcus aureus [7],2.5 µg/mL
same,half-life,[8],6.8 h
same,AUC(0-t) at 24 h,[9],87.8 µg·h/mL
same,log10CFU/ml,Staphylococcus aureus [10],4.5
same,Activity,Staphylococcus aureus [11],inactive
same,Tmax,[12],2.8 h
same,Activity,Staphylococcus aureus [13],8%
same,Activity,Staphylococcus aureus [14],Active
same,Activity,Staphylococcus aureus [15],17%
same,Tmax,[16],3.3 h
same,Activity,Staphylococcus aureus [17],17%
same,half-life,[18],2.6 h
same,Cmax,[19],6800 ng/mL
same,AUC(0-t) at 24 h,[20],126 µg·h/mL
same,MBC,Staphylococcus aureus [21],> 20 µg/mL
same,concentration at 12 h,[22],3700 ng/mL
same,concentration at 12 h,[23],2500 ng/mL
same,log10CFU/ml,Staphylococcus aureus [24],7.1
same,MBC,Staphylococcus aureus [25],> 20 µg/mL
same,AUC(0-t) at 24 h,[26],119 µg·h/mL
same,log10CFU/ml,Staphylococcus aureus [27],4.5
same,Cmax,[28],12700 ng/mL
same,Activity,Staphylococcus aureus [29],25%
same,Activity,Staphylococcus aureus [30],inactive
same,log10CFU/ml,Staphylococcus aureus [31],5.1
same,Tmax,[32],3 h
same,concentration at 12 h,[33],3000 ng/mL
same,Activity,Staphylococcus aureus [34],inactive
